# Experimental data collected from several papers.
# Compare with care: the assays were run in different laboratories.
# PDE4D: 3',5'-cyclic-AMP phosphodiesterase 4D (PDE4D, Homo sapiens, UniProt Q08499)
# MAK: Serine/threonine-protein kinase MAK (MAK, Homo sapiens, UniProt P20794)
# MTNR1B: Melatonin receptor type 1B (MTNR1B, Homo sapiens, UniProt P49286)
Structure (SMILES),target,assay,system,conditions,endpoint,result
O=C(O)CC(O)(CC(=O)O)C(=O)O,PDE4D,"enzyme activity, inhibitor, radiometric",,5 µM,inhibition,16.6%
CC(=O)O[C@H]1C[C@H]2[C@@H]([C@H](OC(C)=O)C[C@@H]3CC(NCCCNc4ccnc5cc(Cl)ccc45)CC[C@@]32C)[C@@H]2CC[C@H]([C@H](C)CCCNCCCNc3ccnc4cc(Cl)ccc34)[C@@]12C (mixture of isomers),"Botulinum neurotoxin type A, protease (Clostridium botulinum, UniProt P0DPI0)","enzyme activity, inhibitor",,10 µM,inhibition,99%
O=C1C[C@@H]2OCC=C3CN4CC[C@]56c7ccccc7N1[C@H]5[C@H]2[C@H]3C[C@H]46,"Cyclin-dependent kinase 7, with cyclin H (CDK7, Homo sapiens, UniProt P50613)","enzyme activity, inhibitor, ADP detection",,10 µM,inhibition,38.1%
Cc1nn(C)cc1-c1nc2c(N3CCN(Cc4ccc(Cl)cc4)CC3)c(Cl)cnc2[nH]1,MAK,"binding, competition with immobilised ligand",,1 µM,remaining binding,85%
COc1ccc2cccc(C(CO)CNC(=O)CF)c2c1 (stereo not shown),MTNR1B,"cAMP, agonist, TR-FRET",CHO-K1,20 min,Emax,93%
Nc1ncc(-c2nc(N3CCOCC3)nc(N3CCOCC3)n2)c(C(F)F)n1,MAK,"binding, competition with immobilised ligand",,10 µM,remaining binding,100%
COc1ccc2[nH]cc(CCNC(=O)CI)c2c1,MTNR1B,"cAMP, agonist, TR-FRET",CHO-K1,20 min,Emax,103%
COc1ncccc1-c1cnn2ccc(N3CCN(C(=O)OC(C)C)CC3)nc12,"Non-receptor tyrosine-protein kinase TNK1 (TNK1, Homo sapiens, UniProt Q13470)","binding, competition with immobilised ligand",,1 µM,remaining binding,100%
CN[C@]1(c2ccccc2Cl)CCCCC1=O,"Mitogen-activated protein kinase 1 (MAPK1, Homo sapiens, UniProt P28482)","enzyme activity, inhibitor",,30 µM,inhibition,-3%
CN[C@@H](C)[C@H](O)c1ccccc1,PDE4D,"enzyme activity, inhibitor, radiometric",,50 µM,inhibition,-7.03%
